Measurements from ChEMBL document CHEMBL1667804, “Design and synthesis of caffeoyl-anilides as portmanteau inhibitors of HIV-1 integrase and CCR5” (Bioorg Med Chem, 2011).
Active and inactive are the calls of the source. No cut-off for these calls is given here.

Tests used:
[1] = Cytotoxicity against human CEM-GFP cells assessed as highest non cytotoxic concentration after 48 hrs by MTT assay; format: cell-based, CCRF-CEM; conditions: read-out: MNCC
In short: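 Viability by MTT in CEM-GFP cells after 48 h, absorbance at 540 nm. Viability first measured at three concentrations, then further dilutions made to find the concentration giving 95% viability.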

[2] = tested on: Human immunodeficiency virus 1; assay: Antiviral activity against HIV1 NL4.3 infected in human CEM-GFP T cells assessed as inhibition of p24 antigen production at highest non cytotoxic concentration after 7 days by ELISA; format: functional, CCRF-CEM
In short: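 HIV-1 NL4.3 infection of CEM-GFP cells at MOI 0.05, with compound at the highest noncytotoxic concentration (95% viability in MTT) for 7 days. p24 in day-7 supernatant measured by capture ELISA. Reported as % decrease versus untreated infected cells. Preliminary screen by GFP microfluorometry.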

[3] = target: Human immunodeficiency virus type 1 reverse transcriptase (Human immunodeficiency virus 1) (UniProt Q72547); assay: Inhibition of HIV1 reverse transcriptase
[4] = tested on: Human immunodeficiency virus 1; assay: Antiviral activity against HIV1 NL4.3 infected in human CEM-GFP T cells assessed as inhibition of p24 antigen production after 7 days by ELISA; format: functional, organism-based; conditions: Human immunodeficiency virus 1, NL4.3, CCRF-CEM, 168 h
In short: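 CEM-GFP cells infected with HIV-1 NL4.3 at MOI 0.05, then cultured with compound for up to 7 days after infection. Day-7 supernatant p24 measured by antigen-capture ELISA. EC50 is the concentration giving 50% inhibition of virus production against untreated infected cells (n = 3). AZT positive control.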

[5] = tested on: Human immunodeficiency virus 1; assay: Antiviral activity against R5 tropic HIV1 IndieC infected in human TZM-bl cells expressing CD4, CCR5 and CXCR4 assessed as inhibition of virus entry at highest non cytotoxic concentration after 48 hrs by luciferase assay; format: functional
In short: (§1)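 TZM-bl cells (10^4/well) seeded and left overnight at 37 °C. Compound added in DMEM/10% FBS for 1 h, then cells washed and infected for 4 h with IndieC (R5) or IIIB (X4).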

[6] = target: Human immunodeficiency virus type 1 integrase (Human immunodeficiency virus 1, UniProt Q7ZJM1); assay: Inhibition of full-length recombinant HIV1 integrase
In short: (§2)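 Kit ELISA-type strand-transfer assay. Biotin end-labelled double-stranded HIV-1 LTR U5 donor oligo bound on streptavidin plates, then full-length recombinant HIV-1 integrase loaded. Compound added, followed by a 3′-end-modified double-stranded target oligo. Screened at 20 µg/mL, IC50 determined in µg/mL and converted to molar. Sodium azide positive control.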

[7] = Cytotoxicity against human CEM-GFP cells after 48 hrs by MTT assay; format: cell-based, CCRF-CEM
In short: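 MTT assay in CEM-GFP cells (2 × 10^4/well), 48 h exposure over a range of concentrations, with untreated and vehicle controls. Formazan dissolved and read at 540 nm. CC50 is the concentration giving 50% cytotoxicity in uninfected cells (n = 3).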

[8] = tested on: Human immunodeficiency virus 1; assay: Antiviral activity against X4 tropic HIV1 3B infected in human TZM-bl cells expressing CD4, CCR5 and CXCR4 assessed as inhibition of virus entry at highest non cytotoxic concentration after 48 hrs by luciferase assay; format: functional; in short: as §1
[9] = target: Human immunodeficiency virus type 1 integrase (Human immunodeficiency virus 1) (UniProt Q7ZJM1); assay: Inhibition of full-length recombinant HIV1 integrase at 20 ug/ml; in short: as §2
[10] = Therapeutic index, ratio of CC50 for human CEM-GFP cells to EC50 for HIV1 NL4.3; format: cell-based; conditions: read-out: Ratio CC50/EC50
[11] = target: Human immunodeficiency virus type 1 integrase (Human immunodeficiency virus 1) (UniProt Q7ZJM1); conditions: 5 ug/ml

Sequence of Human immunodeficiency virus type 1 integrase (Human immunodeficiency virus 1) (Q7ZJM1 as listed by the source): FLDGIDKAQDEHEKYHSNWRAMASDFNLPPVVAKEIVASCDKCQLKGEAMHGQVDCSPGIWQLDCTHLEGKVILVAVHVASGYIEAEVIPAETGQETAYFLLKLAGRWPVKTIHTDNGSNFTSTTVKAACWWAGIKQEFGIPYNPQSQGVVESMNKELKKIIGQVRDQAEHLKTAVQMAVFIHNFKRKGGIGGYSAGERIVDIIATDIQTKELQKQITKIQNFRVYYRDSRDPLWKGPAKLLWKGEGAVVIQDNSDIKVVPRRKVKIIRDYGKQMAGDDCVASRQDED
Sequence of Human immunodeficiency virus type 1 integrase (Q7ZJM1 whole entry): as the sequence (Q7ZJM1 as listed by the source) above

Compound	MNTC at 48 h [1]	inhibition (INH) [2]	Activity [3]	EC50 [4]	inhibition (INH) [5]	IC50 [6]	CC50 at 48 h [7]	inhibition (INH) [8]	inhibition [9]	selectivity ratio [10]	inhibition [11]
O=C(/C=C/c1ccc(O)c(O)c1)c1ccc(NC(=O)c2ccc(F)cc2F)cc1	6300 nM	16%	inactive								
Nc1ccc(C(=O)/C=C/c2ccc(O)c(O)c2)cc1	3900 nM	0%	inactive								
O=C(Cc1cccs1)Nc1ccc(C(=O)/C=C/c2ccc(O)c(O)c2)cc1	2600 nM	71.6%	inactive	0.9 µM	52.9%	44.6 µM	51.4 µM	0%	66.5%	59.1	
O=C(/C=C/c1ccc(O)c(O)c1)c1ccc(NC(=O)C23C[C@H]4C[C@@H](C2)C[C@@H](C3)C4)cc1	6000 nM	86.1%	inactive	4.2 µM	59.6%	36.8 µM	13.5 µM	0%	67.7%	3.2	
O=C(/C=C/c1ccc(O)c(O)c1)c1ccc(NC(=O)c2cccs2)cc1	2700 nM	0%	inactive								
O=C(/C=C/c1ccc(O)c(O)c1)c1ccc(NC(=O)c2ccccc2)cc1	2800 nM	73%	inactive	1.6 µM	58.6%	50.2 µM	20.3 µM	27.8%	56%	13	
Cc1cn([C@H]2C[C@H](N=[N+]=[N-])[C@@H](CO)O2)c(=O)[nH]c1=O [ZIDOVUDINE]	5000 nM	89.8%	inactive	1.1 µM			24.1 µM				
O=C(/C=C/c1ccc(O)c(O)c1)c1ccc(NC(=O)c2ccc(F)c(F)c2)cc1	2500 nM	77.6%	inactive	1.6 µM	71.5%	28.5 µM	15.7 µM	0%	74%	9.8	
COc1ccc(C(=O)Nc2ccc(C(=O)/C=C/c3ccc(O)c(O)c3)cc2)cc1	6400 nM	92.4%	inactive	1.9 µM	55.8%	25.2 µM	32.3 µM	0%	66.8%	17.4	
CC(C)CC(=O)Nc1ccc(C(=O)/C=C/c2ccc(O)c(O)c2)cc1	1400 nM	0%	inactive								
[N-]=[N+]=[N-] [SODIUM AZIDE]			inactive			1.2 µM					98.8%
O=C(/C=C/c1ccc(O)c(O)c1)c1ccc(NC(=O)c2ccco2)cc1	2900 nM	24.2%	inactive								
CC(=O)Nc1ccc(C(=O)/C=C/c2ccc(O)c(O)c2)cc1	1700 nM	0%	inactive								
O=C(/C=C/c1ccc(O)c(O)c1)c1ccc(NC(=O)c2ccc3ccccc3c2)cc1	2400 nM	0%	inactive								
CC(C)C(=O)Nc1ccc(C(=O)/C=C/c2ccc(O)c(O)c2)cc1	1500 nM	0%	inactive								
O=C(/C=C/c1ccc(O)c(O)c1)c1ccc(NC(=O)c2ccc(C(F)(F)F)cc2F)cc1	2200 nM	10.9%	inactive								
